Source: publication PMC3103189 (Journal of Medicinal Chemistry, 2011)
Marks after values point to notes of the source that are not given here.

What was measured:
[1] = system: panel of Gram-positive and Gram-negative bacteria; assay: MIC, summary statements over the panel; type: cell-based; conditions: read-out: MICs for the tetracycline-susceptible strains
Procedure, shortened: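 Broth microdilution MIC in liquid medium following CLSI methods. Medium was cation-adjusted Mueller Hinton broth, prepared fresh and held at 4 °C before testing, with defibrinated horse blood added as appropriate. Runs were accepted when comparator antibiotics fell within recommended quality-control ranges for the appropriate ATCC quality-control strains.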

[2] = cited from earlier work
[3] = system: E. coli S30 extract system (coupled transcription/translation); type: biochemical; conditions: relative to tetracycline
[4] = system: S. aureus clinical isolates (n = 31); assay: MIC50/MIC90 analysis, clinical isolates; type: cell-based, Staphylococcus aureus; conditions: n = 31 clinical isolates
[5] = system: H. influenzae clinical isolates (n = 11); assay: MIC50/MIC90 analysis, clinical isolates; type: cell-based, Haemophilus influenzae; conditions: n = 11 clinical isolates
[6] = system: E. coli clinical isolates (n = 20); assay: MIC50/MIC90 analysis, clinical isolates; type: cell-based, Escherichia coli; conditions: n = 20 clinical isolates
[7] = for Clobs / Vzobs: Sprague−Dawley rats, 1 mg/kg IV and 10 mg/kg PO, sterile water
[8] = system: S. pneumoniae clinical isolates (n = 19); assay: MIC50/MIC90 analysis, clinical isolates; type: cell-based, Streptococcus pneumoniae; conditions: n = 19 clinical isolates
[9] = system: S. aureus ATCC 13709 (Smith); assay: Mouse septicemia model, IV efficacy; type: in vivo; conditions: IV 1 h postchallenge, survival after 48 h

SMILES | MIC range S. aureus [4] | MIC range H. influenzae [5] | Clobs [7] [mL/h/kg] | Vzobs [7] [mL/kg] | further results
CN(C)[C@@H]1C(O)=C(C(N)=O)C(=O)[C@@]2(O)C(O)=C3C(=O)c4c(O)cncc4C[C@H]3C[C@@H]12.Cl.Cl [20a, 6-Demethyl-6-deoxy-8-azatetracycline Dihydrochloride] | – | – | – | – | MIC [1]: 0.25 to 1 µg/mL
CN(C)[C@@H]1C(O)=C(C(N)=O)C(=O)[C@@]2(O)C(O)=C3C(=O)c4c(O)cccc4[C@@](C)(O)[C@H]3C[C@@H]12 [tetracycline] | – | – | – | – | oral bioavailability in humans [2]: 50−70%
CN(C)[C@@H]1C(O)=C(C(N)=O)C(=O)[C@@]2(O)C(O)=C3C(=O)c4c(O)c(N)nc(Cl)c4C[C@H]3C[C@@H]12 [20j, 9-Amino-7-chloro-6-demethyl-6-deoxy-8-azatetracycline] | – | – | – | – | fold more potent than tetracycline in transcription/translation assay [3]: about 2 fold
CN(C)c1cc(NC(=O)CNC(C)(C)C)c(O)c2c1C[C@H]1C[C@H]3[C@H](N(C)C)C(O)=C(C(N)=O)C(=O)[C@@]3(O)C(O)=C1C2=O [tigecycline, reference compound] | ≤0.016−1 μg/mL | 0.25−1 μg/mL | 929 | 6119 | MIC range E. coli [6]: 0.125−2 μg/mL
CN(C)CC(C)(C)CNc1nc(Cl)c2c(c1O)C(=O)C1=C(O)[C@]3(O)C(=O)C(C(N)=O)=C(O)[C@@H](N(C)C)[C@@H]3C[C@@H]1C2.Cl [24l, 7-Chloro-6-demethyl-6-deoxy-9-[[3-(dimethylamino)-2,2-dimethylpropyl]amino]-8-azatetracycline Trihydrochloride] | 0.063−4 μg/mL | 0.25−2 μg/mL | 202 | 1256 | MIC range S. pneumoniae [8]: ≤0.016−0.063 μg/mL; MIC range E. coli [6]: 0.5−8 μg/mL; fold lower clearance than the other three compounds ([7]; Sprague-Dawley, rat, in vivo): 5 fold
CN(C)c1ncc(O)c2c1C[C@H]1C[C@H]3[C@H](N(C)C)C(O)=C(C(N)=O)C(=O)[C@@]3(O)C(O)=C1C2=O.Cl.Cl [20f, 6-Demethyl-6-deoxy-7-(dimethylamino)-8-azatetracycline Dihydrochloride] | ≤0.016−32 μg/mL | 0.063−4 μg/mL | 919 | 4177 | MIC range S. pneumoniae [8]: ≤0.016−8 μg/mL; S. aureus PD50 [9]: <0.30 ^b mg/kg
CN(C)[C@@H]1C(O)=C(C(N)=O)C(=O)[C@@]2(O)C(O)=C3C(=O)c4c(O)c(N)nc(F)c4C[C@H]3C[C@@H]12.Cl.Cl [20k, 9-Amino-6-demethyl-6-deoxy-7-fluoro-8-azatetracycline Dihydrochloride] | – | – | – | – | fold more potent than tetracycline in transcription/translation assay [3]: about 2 fold
